In experiment [1] the target is Prolyl endopeptidase FAP (Homo sapiens) (UniProt Q12884). The experiment is described as follows: Inhibition of human recombinant FAP at 100 uM using fluorogenic DPP substrate1 relative to control.
A further experiment addresses T1, Prolyl endopeptidase FAP (Homo sapiens, UniProt Q12884).
T1 sequence (Q12884 whole entry): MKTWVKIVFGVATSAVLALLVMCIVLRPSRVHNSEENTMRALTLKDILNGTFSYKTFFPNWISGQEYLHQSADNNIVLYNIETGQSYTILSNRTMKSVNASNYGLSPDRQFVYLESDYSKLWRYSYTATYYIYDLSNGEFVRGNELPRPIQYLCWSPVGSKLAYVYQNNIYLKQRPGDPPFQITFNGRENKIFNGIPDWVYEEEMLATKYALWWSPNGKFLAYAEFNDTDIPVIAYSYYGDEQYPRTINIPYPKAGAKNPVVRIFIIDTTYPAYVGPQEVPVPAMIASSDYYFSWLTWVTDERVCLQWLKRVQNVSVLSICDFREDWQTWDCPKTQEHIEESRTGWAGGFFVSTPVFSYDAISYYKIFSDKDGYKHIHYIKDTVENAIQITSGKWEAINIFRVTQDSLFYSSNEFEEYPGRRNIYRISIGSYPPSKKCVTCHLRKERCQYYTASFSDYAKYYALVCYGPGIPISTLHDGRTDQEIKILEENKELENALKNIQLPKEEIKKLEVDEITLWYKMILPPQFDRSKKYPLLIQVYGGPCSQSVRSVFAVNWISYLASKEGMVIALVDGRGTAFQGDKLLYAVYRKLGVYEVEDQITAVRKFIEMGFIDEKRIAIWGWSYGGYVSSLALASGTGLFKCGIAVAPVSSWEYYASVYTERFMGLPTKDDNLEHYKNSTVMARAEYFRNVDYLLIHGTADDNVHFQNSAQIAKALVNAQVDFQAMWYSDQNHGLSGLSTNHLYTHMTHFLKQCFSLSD
The experiment in a line: Inhibition of FAP (unknown origin).

A short description of experiment [2]: Drug metabolism in buffer assessed as formation of [(2R)-1-(2-benzyl-3-oxo-isoindoline-4-carbonyl)pyrrolidin-2-yl]boronic acid after 10 mins by LC-MS analysis. The essentials: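 Boronic ester hydrolysis was followed by LC-MS (UHPLC-QTOF, positive ESI). Ester from a 100 mM DMSO stock was diluted 1:10 into buffer in a capped autosampler vial. Aliquots were taken at 5 min intervals and loop-injected in 1:1 water/acetonitrile with 0.1% formic acid. The boronic ester remaining was tracked over time.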

Experiment [3] deals with T2, Prolyl endopeptidase (Homo sapiens) (UniProt P48147).
T2 sequence (whole entry): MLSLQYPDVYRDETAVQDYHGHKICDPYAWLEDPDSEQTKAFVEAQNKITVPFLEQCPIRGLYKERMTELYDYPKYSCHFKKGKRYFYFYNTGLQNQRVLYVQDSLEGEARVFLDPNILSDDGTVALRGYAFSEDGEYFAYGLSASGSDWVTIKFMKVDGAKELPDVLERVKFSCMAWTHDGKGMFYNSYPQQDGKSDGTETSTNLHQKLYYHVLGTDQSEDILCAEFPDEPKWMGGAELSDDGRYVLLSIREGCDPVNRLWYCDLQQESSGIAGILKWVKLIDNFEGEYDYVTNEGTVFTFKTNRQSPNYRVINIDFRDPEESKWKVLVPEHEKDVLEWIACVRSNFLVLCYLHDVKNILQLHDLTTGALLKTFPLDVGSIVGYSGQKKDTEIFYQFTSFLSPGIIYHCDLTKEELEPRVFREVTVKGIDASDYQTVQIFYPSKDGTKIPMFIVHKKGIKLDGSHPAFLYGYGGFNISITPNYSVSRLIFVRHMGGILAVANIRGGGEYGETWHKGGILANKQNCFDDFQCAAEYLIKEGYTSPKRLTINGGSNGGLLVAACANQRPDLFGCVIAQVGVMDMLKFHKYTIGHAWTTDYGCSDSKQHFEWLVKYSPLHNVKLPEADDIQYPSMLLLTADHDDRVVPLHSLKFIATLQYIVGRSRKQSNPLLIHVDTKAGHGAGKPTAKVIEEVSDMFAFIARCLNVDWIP
The experiment in a line: (§1) Inhibition of recombinant human POP pre-incubated for 30 mins before addition of ZGP-pNA substrate by absorbance assay.

The target in experiment [4] is Prolyl endopeptidase FAP (Homo sapiens) (UniProt Q12884). The experiment in a line: Inhibition of human recombinant FAP at 10 uM using fluorogenic DPP substrate1 relative to control.
The target in the next experiment is T3, Prolyl endopeptidase (Homo sapiens, UniProt P48147).
T3 sequence (P48147 whole entry): T2 sequence (whole entry)
Described as §1.

This is an account of results in ChEMBL document CHEMBL4334469, “Integrated Synthetic, Biophysical, and Computational Investigations of Covalent Inhibitors of Prolyl Oligopeptidase and Fibroblast Activation Protein α” (J Med Chem, 2019).

One may read the inhibition as the percentage by which the read-out fell short of the control. For orientation: IC50 means the concentration at which inhibition is half-maximal. The term Ki denotes a measure of affinity in units of concentration, obtained from inhibition or displacement.

Active and inactive are the calls of the source. No cut-off for these calls is given here. Peptide text beside a SMILES is read from it. * marks the point of attachment. Cbz = O=C(OCc1ccccc1)* Where only a bound is given, the exact number is not on record here.

Consider `O=C(c1cccc2c1C(=O)N(Cc1ccccc1)C2)N1CC[C@@H](F)C1`, for which the inhibition in experiment [1] was under 5%.
`CC(C)[C@H](NC(=O)c1ccncc1)C(=O)N1CCC[C@H]1B(O)O` yielded an IC50 on Prolyl endopeptidase FAP of over 100 µM.
For the compound `CC1(C)[C@H]2C[C@@H]3OB([C@@H]4CCCN4C(=O)c4cccc5c4C(=O)N(Cc4ccccc4)C5)O[C@]3(C)[C@@H]1C2`, in experiment [1], the inhibition was under 5%. The Drug metabolism in experiment [2] stood at 90%.
Regarding `O=C(c1cccc2c1C(=O)N(Cc1ccccc1)C2)N1CC[C@H](F)C1`, the inhibition in experiment [1] was under 5%.
Still for that read-out and setting: the result for `O=C[C@@H]1CCCN1C(=O)[C@@H]1CCCN1C(=O)OCc1ccccc1` (Cbz-Pro-Pro-aldehyde) reads under 5%.
For the compound `N#C[C@@H]1CCCN1C(=O)c1cccc2c1C(=O)N(Cc1ccccc1)C2`, the inhibition in experiment [1] was 20%.
As for `CC1(C)[C@@H]2C[C@@H](O)[C@@](C)(O)[C@H]1C2`, the inhibition entry in experiment [3] is “inactive”.
As to `O=C[C@@H]1CCCN1C(=O)c1cccc2c1C(=O)N(Cc1ccccc1)C2`, the results for the inhibition in experiment [1] and in experiment [4] were 80% and 11%, respectively.
As for `N#C[C@@H]1C[C@@H](F)CN1C(=O)c1cccc2c1C(=O)N(Cc1ccccc1)C2`, the inhibition in experiment [1] is under 5%. Besides, the Ki at Prolyl endopeptidase was over 100 µM.
As to `N#C[C@@H]1C[C@H](F)CN1C(=O)c1cccc2c1C(=O)N(Cc1ccccc1)C2`, the inhibition in experiment [1] is under 5%. In addition, the Ki at Prolyl endopeptidase is 0.17 µM.
In the case of `N#C[C@@H]1CC(F)(F)CN1C(=O)c1cccc2c1C(=O)N(Cc1ccccc1)C2`, the inhibition in experiment [1] was under 5%. Besides, the Ki on Prolyl endopeptidase amounted to 3.3 µM.
As to `O=C(c1cccc2c1C(=O)N(Cc1ccccc1)C2)N1CCCC1`, in experiment [1], the inhibition was under 5%.
